# From PubChem BioAssay
# TRPC6 activator: activates the mouse TRPC6 cation channel; Q61143; HEK293-TRPC6 membrane potential dye fluorescence; active compounds read high; B-score at 10 µM; 310,000 compounds, 0.13% hits; AID 2550;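 active = B-score of the integrated fluorescence ratio above library mean plus 3 SD, and starting fluorescence ratio within library mean plus 5 SD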;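 note: higher score means more depolarization so channel activation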
# TRPC4 block: TRPC4 (mouse) channel inhibition; Q9QUQ5; HEK293 TRPC4beta/mu-opioid, DAMGO-evoked Fluo4 calcium flux; active compounds read low; B-score at 10 µM; 300,000 compounds, 0.39% hits;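 active = B-score over 3 SD under the library average, no early fluorescence shift, positive overall ratio signal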
# Target sequence (Q9QUQ5 whole entry, looked up): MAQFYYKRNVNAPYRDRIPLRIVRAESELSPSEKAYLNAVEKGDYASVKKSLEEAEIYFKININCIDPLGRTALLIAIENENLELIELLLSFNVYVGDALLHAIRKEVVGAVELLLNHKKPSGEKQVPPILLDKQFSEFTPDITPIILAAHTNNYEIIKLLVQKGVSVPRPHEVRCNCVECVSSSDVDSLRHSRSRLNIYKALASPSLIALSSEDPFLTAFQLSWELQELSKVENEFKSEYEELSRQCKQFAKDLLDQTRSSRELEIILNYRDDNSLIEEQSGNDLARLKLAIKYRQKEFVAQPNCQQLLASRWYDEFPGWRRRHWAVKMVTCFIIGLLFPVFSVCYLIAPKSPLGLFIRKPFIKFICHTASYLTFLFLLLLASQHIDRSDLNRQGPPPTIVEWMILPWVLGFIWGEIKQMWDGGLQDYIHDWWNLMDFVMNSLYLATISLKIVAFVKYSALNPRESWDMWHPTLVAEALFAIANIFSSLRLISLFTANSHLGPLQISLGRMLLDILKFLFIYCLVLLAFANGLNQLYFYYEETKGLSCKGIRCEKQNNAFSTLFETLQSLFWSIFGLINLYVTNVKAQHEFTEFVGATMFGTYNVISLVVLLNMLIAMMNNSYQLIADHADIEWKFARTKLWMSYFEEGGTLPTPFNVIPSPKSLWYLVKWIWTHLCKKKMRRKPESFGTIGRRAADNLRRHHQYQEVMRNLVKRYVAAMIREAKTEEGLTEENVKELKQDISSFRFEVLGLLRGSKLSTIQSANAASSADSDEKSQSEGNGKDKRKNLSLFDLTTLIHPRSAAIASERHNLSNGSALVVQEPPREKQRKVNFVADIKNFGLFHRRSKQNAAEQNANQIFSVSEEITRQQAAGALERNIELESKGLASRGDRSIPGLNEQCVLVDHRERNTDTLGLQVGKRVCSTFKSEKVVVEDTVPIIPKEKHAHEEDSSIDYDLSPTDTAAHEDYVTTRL
#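 Material: HEK293 cells with stable TRPC4beta plus mu-opioid receptor expression / Probe or stimulus: DAMGO in two steps, submaximal then maximal / Compound: single concentration per test compound / Technique: kinetic Fluo4 fluorescence imaging of calcium influx / Read-out: per-well B score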
# TRPC4 potent: allosteric potentiators of mouse TRPC4 channel; HEK293 TRPC4beta/mu-opioid, DAMGO EC20, Fluo-4 Ca2+ flux; active compounds read high; B-score at 10 µM; 310,000 compounds, 0.42% hits;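 active = B-score of calcium response area above 5 SD of library B-scores, with initial fluorescence ratio within 5 SD of library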
# TRPC4 act: activators of mouse TRPC4 channel; Q9QUQ5; HEK293 TRPC4beta/mu-opioid, Fluo4 calcium fluorescence; active compounds read high; B-score at 10 µM; 310,000 compounds, 0.49% hits; AID 2237;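 active = B-score above 5 SD of library B-scores, and initial fluorescence ratio not above library mean plus 5 SD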;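 note: positive B-score marks a calcium rise read as TRPC4 activation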
#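 Material: TRPC4beta and mu-opioid receptor HEK293 stable cells | Incubation: 45 min room-temperature Fluo4 loading, 110 s read | Detection: Kinetic Fluo4 calcium fluorescence | Measure: Integrated baseline-normalised fluorescence ratio, converted to per-well B score | Benchmarks: Low control buffer alone, high control maximal DAMGO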
# Kir21 block: inhibitors of mouse Kir2.1 inward-rectifier potassium channel; P35561; HEK293-Kir2.1, FluxOR thallium flux fluorescence; active compounds read low; B-score at 10 µM; 310,000 compounds, 0.85% hits; AID 1672;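 active = fluorescence ratio B-score at or below minus 3 SD of library scores, with starting-brightness B-score within 2 SD, cut at about -4.2 in these data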;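 note: channel flux triggered by added potassium and thallium sulfate stimulus; B-score of peak minus minimum fluorescence over baseline after thallium stimulus; more negative B-score means stronger Kir2.1 block with less thallium influx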
# TRPC6 inhibitor: mouse TRPC6 channel inhibition; 310,000 compounds, 1.1% hits; HEK293-TRPC6, membrane potential dye, ACh-evoked depolarization; active compounds read low; Q61143; B-score at 10 µM;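 active = B-score under library mean minus 3 SD, initial fluorescence not abnormally high, positive integrated signal ratio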;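 note: B-score derived from integrated fluorescence ratio over the kinetic read; more negative B-score means stronger inhibition of depolarization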
# hERG inh: hERG (human) inhibition as Kir2.1 counter-screen; hERG-expressing cells, thallium flux; shares compounds with Kir21 block; 320 compounds, 20% hits; inhibition, % at 10 µM;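 note: host cells are CHO cells stably expressing hERG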
# KCNK9 inh: human KCNK9 off-target activity of Kir2.1 blockers; KCNK9-expressing cells, ion flux inhibition; inhibition, % at 10 µM; 320 compounds, 5% hits; AID 2329; shares compounds with Kir21 block
# Kir21 ephys inh: mouse Kir2.1 inward rectifier channel inhibition | shares compounds with Kir21 block | Kir2.1 cells, automated patch-clamp current inhibition | inhibition, % at 25 µM | 320 compounds, 71% hits | AID 463252
# A number is an active result; - = inactive; . = no result shown. The list is not random: actives were taken first. Their share in the collection is about 2.9%. Unless noted, the rule behind the calls is not given here.
SMILES,TRPC6 activator,TRPC4 block,TRPC4 potent,TRPC4 act,Kir21 block,TRPC6 inhibitor,hERG inh,KCNK9 inh,Kir21 ephys inh
Cc1c(C(=O)NCC2COc3ccccc3O2)oc2ccc(S(=O)(=O)N3CCOCC3)cc12 (centres undefined),-,-,-,-,-,-,.,.,.
CCN(CC)C(=O)NC1CC2CCCC(C1)N2Cc1ccccc1 (centres undefined),-,-,-,-,-,-,.,.,.
CCCN(CCC)S(=O)(=O)c1ccc(Cl)c(OC)c1,-,-,-,-,-6.2,-,-,-,32%
O=C(Nc1cccc(Cl)c1N1CCOCC1)c1ccco1,-,-,-,-,-,-,.,.,.
Cc1nn(Cc2ccccc2Cl)c(C)c1C(=O)NC1=NCCS1,-,-,-,-,-,-,.,.,.
COc1ccc(-n2cc(CN(C)CCO)c(-c3cccc(F)c3)n2)cc1,-,-,-,-,-,-,.,.,.
CCc1cc(C(=O)NNC(=S)Nc2cc(C)ccc2C)cs1,-,-,-,-,-,-,.,.,.
CN(C)CC1CCCCC1C1(O)c2ccccc2CSc2sccc21 (centres undefined),-,-,-,-,-5.7,-,-,-,-
COc1cccc(OC)c1OCCOc1ccccc1OC(C)C,-,-,-,-,-11,-,-,-,42%
O=C(CCN1CCN2CCCC2C1)N1c2ccccc2Sc2ccc(Cl)cc21 (centres undefined),-,-,-,-,-,-,.,.,.
CCOC(=O)C(NS(=O)(=O)c1ccc(Br)cc1)C(C)C (centres undefined),-,-,-,-,-8.5,-,-,-,49%
Cn1c(-c2ccc(F)cc2)cnc1NCc1ccc(F)cc1,-,-6,-,-,-10,-,-,-,60%
Nc1ccc(-c2ccc(N)cc2C(F)(F)F)c(C(F)(F)F)c1,-,-,-,-,-6.4,-,-,48%,-
CCOC(=O)C1=NN(c2ccc(F)cc2)C2=NC(C)=C(C(=O)OC)C(c3cccs3)N12 (centres undefined),-,-,-,-,-,-,.,.,.
O=C(c1ccco1)N(CCC(c1ccccc1)c1ccco1)Cc1ccco1 (centres undefined),-,-,-,-,-6.1,-,-,48%,-
O=C(Nc1ccc(F)cc1)N(CCCN1CCOCC1)Cc1cc2cc3c(cc2[nH]c1=O)OCO3,-,-,-,-,-,-,.,.,.
O=C(CCCN1CCC(O)(c2ccc(Cl)cc2)CC1)c1ccc(F)cc1,-,-,-,-,-5.5,-,.,-,55%
Nc1ccc(C(=O)N/N=C/c2cn(Cc3ccc(F)cc3)c3ccccc23)cc1,-,-,-,-,-,-,.,.,.
O=C(COc1c(Br)cc(Br)c2cccnc12)N1CCCCC1,-,-,-,-,-,-,.,.,.
CC(C)CN(C(=O)COC(=O)CNC(=O)c1sc2ccccc2c1Cl)C1CCS(=O)(=O)C1 (centres undefined),-,-,-,-,-,-,-,-,-
COc1ccc2nc(C)c(C(=O)NN)cc2c1,-,-,-,-,-,-,.,.,.
O=C(Oc1cccc(OC(=O)c2ccco2)c1)c1ccco1,-,-,-,-,-5.7,-,-,-,-
CCOC(=O)c1nnn(-c2nonc2N)c1CSc1ccc(C)cc1,-,-,-,-,-8.5,-,-,-,8.6%
Cc1onc(-c2ccccc2Cl)c1C(=O)c1ccccc1,-,-,-,-,-6.4,-,-,-,11%
O=C(/C=C/NNC(=O)c1ccc(Br)cc1)c1ccccc1,-,-,-,-,-,-,.,.,.
Cc1cc(OCCCCCN2CCCC2)ccc1Cl,-,-,-,-,-,-,.,.,.
Cc1cc(OCC(O)CN2CCc3ccccc3C2)cc(C(C)C)c1 (centres undefined),-,-,-,-,-13,-,58%,-,6.0%
